Results on six molecules are retold here after ChEMBL document CHEMBL1152226 (Bioorg Med Chem, 2008).

Data set [1] addresses Inosine-5'-monophosphate dehydrogenase 1 (Homo sapiens, UniProt P20839). Description: Inhibition of human IMPDH1. Summed up: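 Run in duplicate with IMPDH type 1 (100 nM; line 2) or type 2 (30 nM; line 3) in 50 mM Tris pH 8.0, 100 mM KCl, 1 mM DTT, with IMP and NAD substrates. Inhibitors were added from DMSO to 1% final. At 25 °C, NADH formation was followed at 340 nm. Ki(app) came from fitting steady-state velocities versus inhibitor concentration to the Morrison equation.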

Data set [2] concerns the target Inosine-5'-monophosphate dehydrogenase 2 (Homo sapiens, UniProt P12268). Description: Inhibition of human IMPDH2.
Data set [3] has as its system K562. Kind of data set: Antiproliferative activity against human K562 cells after 72 hrs by MTS assay. It counts as functional, cell-based. On the technique in general: Formazan colour is commonly taken as a measure of viable cells.
Data set [4] is described as follows: Selectivity ratio of IC50 for human K562 cells to Ki for human IMPDH2. It counts as ADME, cell-based.

Sequence of Inosine-5'-monophosphate dehydrogenase 1 (P20839 whole entry): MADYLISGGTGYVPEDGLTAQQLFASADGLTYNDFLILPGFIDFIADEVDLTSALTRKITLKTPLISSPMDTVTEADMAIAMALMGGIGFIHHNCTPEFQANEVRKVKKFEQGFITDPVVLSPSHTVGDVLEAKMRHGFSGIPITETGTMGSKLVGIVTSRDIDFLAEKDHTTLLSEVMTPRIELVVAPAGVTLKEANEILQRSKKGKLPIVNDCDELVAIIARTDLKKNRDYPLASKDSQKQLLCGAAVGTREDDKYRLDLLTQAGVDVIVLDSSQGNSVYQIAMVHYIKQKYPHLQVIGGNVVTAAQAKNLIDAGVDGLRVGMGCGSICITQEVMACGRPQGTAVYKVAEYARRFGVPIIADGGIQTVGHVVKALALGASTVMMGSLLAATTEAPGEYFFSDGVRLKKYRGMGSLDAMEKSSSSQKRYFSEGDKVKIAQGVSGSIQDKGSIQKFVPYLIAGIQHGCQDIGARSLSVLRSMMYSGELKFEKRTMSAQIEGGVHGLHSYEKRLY

As for `COc1cc(C/C=C(\C)CCC(=O)O)ccc1-c1cnco1`, the Ki (in general, a measure of affinity in units of concentration, obtained from inhibition or displacement) came out at 42.8 µM in data set [1] and 14.3 µM in data set [2]. Besides, in data set [3] (Homo sapiens, K562, 72 h), the IC50 (commonly the concentration that gives 50% inhibition) was greater than 100 µM.

For the molecule `COc1ccc(C/C=C(\C)CCC(=O)O)cc1-c1cnco1`, the inhibition constant Ki in data set [1] was determined as 20.8 µM; in data set [2] it was 8.7 µM. This molecule registered an IC50 in data set [3] (Homo sapiens, K562, 72 h) greater than 100 µM.

On to `COc1c(C/C=C(\C)CCC(=O)O)cc(-c2cnco2)c(OC)c1C`, for which the inhibition constant Ki in data set [1] and in data set [2] was greater than 100 µM each time.

As for `COc1cc(OC)c(-c2cnco2)cc1C/C=C(/C)CCC(=O)O`, the inhibitory constant (Ki) in data set [1] stood at 97.3 µM; in data set [2], 30.1 µM. In addition, in data set [3] (Homo sapiens, K562, 72 h), the 50% inhibitory concentration (IC50) turned out to be 71 µM.

`COc1cc(OC)c(-c2cnco2)cc1C/C=C(\C)CCC(=O)O` (stereo in doubt; 3): the figures for the Ki in data set [1] and in data set [2] were 16 µM and 4.3 µM, respectively. Further, the half-inhibitory concentration (IC50) in data set [3] (Homo sapiens, K562, 72 h) worked out at 56 µM. Besides, the Ratio in data set [4] was determined as 10.

Regarding `COc1cc(OC)c(-c2cnco2)cc1C/C=C(\C)CCC(=O)O` (stereo in doubt; 3-E), the inhibition constant (Ki) came out at 10.3 µM in data set [1] and 2.3 µM in data set [2]. 88 µM corresponded to half-maximal inhibition in data set [3] (k562) (IC50).
